Data as given in ChEMBL document CHEMBL3085765, “The synthesis, antiviral, cytostatic and cytotoxic evaluation of a new series of acyclonucleotide analogues with a 1,2,3-triazole linker” (Eur J Med Chem, 2013).

Assays:
HeLa = assay: Cytostatic activity against human HeLa cells after 3 days by coulter ZI particle counting analysis; format: functional, cell-based; details: 72 h
In short: (§1)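 Cells seeded in 96-well plates and grown with or without serial dilutions of compound, 2 days for L1210 and 3 days for CEM and HeLa. IC50 taken as concentration inhibiting cell proliferation by 50%.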

L1210 = assay: Cytostatic activity against mouse L1210 cells after 2 days by coulter ZI particle counting analysis; format: functional, cell-based; details: L1210, 48 h; in short: as §1
CCRF-CEM = assay: Cytostatic activity against human CEM cells after 3 days by coulter ZI particle counting analysis; format: functional, cell-based; details: 72 h; in short: as §1
Felid alphaherpesvirus 1 = assay: Antiviral activity against Feline herpesvirus infected in cat CRFK cells assessed as inhibition of virus-induced cytopathicity; format: functional, organism-based; details: Felid alphaherpesvirus 1, CRFK
In short: (§2)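 Confluent monolayers (HEL for HSV-1 KOS and HSV-2 G; CRFK for feline herpes virus) in 96-well plates inoculated with 100 CCID50 of virus in presence of varying compound concentrations (100, 20, 4, … μM). Cytopathicity scored when complete in untreated infected controls; EC50 = concentration inhibiting virus-induced cytopathicity by 50%.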

Human alphaherpesvirus 2 = assay: Antiviral activity against Herpes simplex virus 2 G infected in human HEL cells assessed as inhibition of virus-induced cytopathicity; format: functional, organism-based; details: Human alphaherpesvirus 2, strain G; in short: as §2
Human alphaherpesvirus 1 = assay: Antiviral activity against Herpes simplex virus 1 KOS infected in human HEL cells assessed as inhibition of virus-induced cytopathicity; format: functional, organism-based; details: Human alphaherpesvirus 1, KOS; in short: as §2

Structure (SMILES)	IC50 (HeLa)	IC50 (L1210)	IC50 (CCRF-CEM)	EC50 (Felid alphaherpesvirus 1)	EC50 (Human alphaherpesvirus 2)	EC50 (Human alphaherpesvirus 1)
CCOP(=O)(CCCn1cc(Cn2ccc(=O)n(C(=O)c3ccccc3)c2=O)nn1)OCC	> 200 µM	> 200 µM	> 200 µM	> 200 µM	> 200 µM	> 200 µM
CCOP(=O)(CCCn1cc(Cn2c(=O)n(C(=O)c3ccccc3)c(=O)c3ccccc32)nn1)OCC	129 µM	> 200 µM	44 µM	24 µM	17 µM	17 µM
